# Bioassay records: PubChem, several laboratories
# An excerpt weighted towards active compounds, which were near 29% of everything screened.
# CYP2C9 activ – activators of human CYP2C9; P11712; recombinant CYP2C9, luciferin-H conversion, luminescence; hits give high values; factor 1 = untreated enzyme, 0 = blocked; activation factor at 5 µM; 1.4% of 96,000 active; AID 1024;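 active = activation factor of 2 or more for CYP2C9 at a 5 µM dose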;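 also: 0 = sulfaphenazole-blocked wells and 1 = vehicle-only wells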
# Target sequence (P11712 whole entry, looked up): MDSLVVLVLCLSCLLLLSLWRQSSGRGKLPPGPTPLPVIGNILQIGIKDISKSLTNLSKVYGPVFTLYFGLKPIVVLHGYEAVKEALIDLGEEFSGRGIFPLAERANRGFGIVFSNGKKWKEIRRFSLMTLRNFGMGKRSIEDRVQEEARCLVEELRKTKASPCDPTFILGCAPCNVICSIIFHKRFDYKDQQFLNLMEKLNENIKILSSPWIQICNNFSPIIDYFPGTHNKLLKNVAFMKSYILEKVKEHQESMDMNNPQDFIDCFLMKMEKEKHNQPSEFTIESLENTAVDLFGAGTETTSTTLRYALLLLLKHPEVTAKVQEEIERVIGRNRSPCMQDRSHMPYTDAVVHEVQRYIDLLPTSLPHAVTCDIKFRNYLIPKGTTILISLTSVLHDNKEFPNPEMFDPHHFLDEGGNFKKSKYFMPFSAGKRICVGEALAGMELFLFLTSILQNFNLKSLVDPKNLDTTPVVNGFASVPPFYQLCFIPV
# CYP2C9 inh – inhibitors of human CYP2C9; inhibition, % at 5 µM; AID 777; CYP2C9 Supersomes, luciferin-H conversion, luminescence; 20% of 96,000 active;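 active = blocking of liver enzyme CYP2C9 beyond about 50% at 5 µM, limit read from the data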
# CYP2C19 activ – increases human CYP2C19 enzyme activity | 96,000 tested, under 10 active | AID 1025 | activation factor at 5 µM | recombinant CYP2C19, luciferin-H EGE luminescence; hits give high values; 0 = fully inhibited enzyme, 1 = untreated enzyme;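 active = activation factor of at least 2 at 5 µM in the primary screen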;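 also: 0 = wells with 2.5 mM tranylcypromine and 1 = vehicle-only wells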
# CYP2C19 inh – human CYP2C19 inhibition; P33261; CYP2C19 Supersomes, luciferin-H EGE luminescence, 30 min; inhibition, % at 5 µM; 21% of 96,000 active;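 active = CYP2C19 inhibition above a set limit at 5 µM in the primary screen, cut at about 50% in these data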;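 also: plate controls were negative control wells for no effect and 2.5 mM tranylcypromine positive control for full effect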
# tolC growth inh – growth inhibitors of E. coli BW25113 tolC mutant | 2.2% of 65,000 active | OD615 | growth inhibition, % at 10 µM (by protocol);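 active = growth inhibition at or above a cutoff equal to the mean over every tested compound plus 3 SD, cut at about 60% in these data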;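 also: growth measured after 20 h incubation at 37 °C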
#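 Test system: E. coli BW25113 ΔtolC::kan bacteria | Medium: Kanamycin-containing LB broth (50 µg/mL) | Dosing: One dose of 10 µM final | Times: 20 h incubation with compound, 37 °C | Detection: Optical density read at 615 nm | Read-out basis: Percent growth inhibition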
# E coli WT exp – E. coli BW25113 growth inhibition, expanded screen. OD600 absorbance. AID 710. growth inhibition, % at 100 µM. 0.15% of 98,000 active;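 active = growth inhibition above about 50% at one test dose, limit read from the data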;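 also: growth measured after 20 h incubation at 37 °C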
# * hit, by the source's call; nt = no result shown.
SMILES,CYP2C9 activ,CYP2C9 inh,CYP2C19 activ,CYP2C19 inh,tolC growth inh,E coli WT exp
CS(=O)(=O)Nc1ccc(S(=O)(=O)N2CCOCC2)cc1,1,4,1,3,-22,3
CCc1ccc(NS(=O)(=O)c2cccs2)cc1,0.3,67*,0.4,56*,24,11
COC(=O)c1nn(-c2ccccc2)c(Sc2ccc(OC)cc2)c1/C=N/O,0.6,43,0.7,27,nt,0
O=C(c1ccccc1-c1ccccc1)N1CCN(c2ccccn2)CC1,0.3,73*,0.6,40,17,8
CCOC(=O)C1=C(O)/C(=C/N(C)C)N=C1C,1,-4,1.1,-8,-4,-7
Cc1cc(C)c(S(=O)(=O)c2c(C)cccc2C)c(OCC(C)C)n1,0.1,91*,0.2,84*,nt,5
O=C(c1ccco1)N1CCN(c2ncnc3scc(-c4cccs4)c23)CC1,0.5,50,0.8,21,28,4
OCCN1CCN(c2nc(-c3ccccc3)nc3c2oc2ccccc23)CC1,0.3,65*,0.1,86*,25,-2
COCCOC(=O)C1=C(C)NC(=O)NC1C1CC=CCC1 (stereo not given),0.7,30,0,96*,-13,1
Cc1ccc(CNC(=O)CS(=O)Cc2nc(-c3ccccc3C)oc2C)cc1 (stereo not given),0.8,24,0.6,40,16,-3
Cc1nn(Cc2ccccc2)c(Cl)c1C(=O)OCc1nnc(-c2ccccc2)o1,0.1,86*,0.1,92*,26,-22
COc1ccc(CCNC(=O)c2nn(C)cc2Cl)cc1,1,3,0.3,70*,-5,7
CN=C(Nc1ccc(Cl)cc1)c1ccc(C(F)(F)F)cc1,0.7,25,0.2,80*,nt,23
NC(=O)CSc1nnc(Cn2c(=O)sc3ccccc32)n1-c1cccc(Cl)c1,0.9,8,1,1,-4,-21
COc1ccc(NC(=O)CN(c2ccc(C)cc2)S(=O)(=O)c2c(C)nn(C)c2C)cc1OC,0.9,9,1,-3,0,2
CCCCn1c(=O)n(Cc2cccc(F)c2)c(=O)c2c1ncn2Cc1ccco1,0.9,11,0.9,11,65*,-6
COc1ccc(C)cc1-n1nnnc1SCC1CCCCO1 (stereo not given),0.3,73*,0,100*,11,7
O=C(COC(=O)c1ccccn1)Nc1nccs1,0.8,21,0.9,6,-6,6
CC(C)OCCCNC(=O)Cn1nc(-c2ccccc2)ccc1=O,1.1,-8,1.1,-15,4,6
O=C(OC(C(=O)NCc1ccc2c(c1)OCO2)c1ccccc1F)c1ccco1 (stereo not given),0.3,67*,0.5,46,21,-3
CCN(CC(=O)N1CCc2ccccc2C1)S(=O)(=O)c1ccc2ccccc2c1,2.4*,-143,0.6,39,nt,-4
CCCCSc1nnc(CSc2nc3nc(C)cc(C)n3n2)o1,0.9,6,0.6,40,nt,9
CCC(=O)N1CCN(CCN=Cc2c(O)n(C3CCCCC3)c(=O)n(C3CCCCC3)c2=O)CC1,nt,nt,nt,nt,11,nt
O=C(NCc1ccccc1)C1CCCN(C(=O)Nc2ccccc2)C1 (stereo not given),0.6,44,0.3,67*,4,6
COc1ccc(N2CCC(CNC(=O)Nc3ccc(C)c(C)c3)C2)cc1 (stereo not given),nt,nt,nt,nt,37,nt
SMILES,CYP2C9 activ,CYP2C9 inh,CYP2C19 activ,CYP2C19 inh,tolC growth inh,E coli WT exp
COc1cccc(CNCCSc2nnnn2C)c1OC,1,-3,0.2,77*,nt,-1
COC(=O)C1=C(C)N(C)C(C)=C(C(=O)OC)C1c1ccsc1,0.1,91*,0.3,68*,12,2
Cc1cccc(NC(=O)c2snc3c(=O)[nH]cnc23)c1,0.5,52*,0.7,34,2,-1
Cc1cccc(N2C(=O)CC(Sc3nc(-c4ccccc4)c4cc(Cl)ccc4n3)C2=O)c1 (stereo not given),0.4,58*,0.7,25,nt,-7
CCOC(=O)N1CCN(c2c(Nc3ccc4c(c3)OCCO4)c(=O)c2=O)CC1,2*,-103,0.9,11,-17,2
O=C(NCCN1CCOCC1)Nc1ccccc1,0.9,14,1,2,nt,-1
Clc1ccc2c(NCc3ccccn3)ncnc2c1,0.5,48,0.4,62*,nt,3
Cc1ccc(-c2nnn(CCC(=O)NC3CCCC3)n2)cc1,0.2,76*,0.5,45,-2,-1
CCOc1ccc(S(=O)(=O)N2CCN(c3ccc(OC)cc3)CC2)c2cccnc12,0.6,42,0.8,17,9,-5
COC(=O)c1ccc2ccn(CC(=O)NC(C)C)c2c1,0.7,27,0.6,44,-13,7
O=C(Nc1nncs1)c1c(F)c(F)c(F)c(F)c1F,1,4,0.8,17,3,-7
Cc1cc(NC(=O)Cn2nc(-c3ccccc3F)ccc2=O)ccc1-n1cnnn1,0.8,17,1,-3,32,1
CC(C)(C)c1cccc(OCCCSc2ncccn2)c1,1,1,1,-3,nt,5
CC1=C(C(=O)N2CCCCC2)C(c2cccs2)NC(=O)N1 (stereo not given),1.4,-36,1.2,-16,-13,-6
CCOC(=O)N1CCN(Cc2nc(-c3ccc(C)cc3)no2)CC1,0.9,6,1,1,5,10
C/C(=N\OC(=O)c1ccc(C)cc1)c1sc(C)nc1C,1.1,-13,1,0,nt,3
CCOC(=O)N1CCC(N2Cc3cccc(C(=O)N4CC(C)CC(C)C4)c3C2=O)CC1 (stereo not given),nt,nt,nt,nt,-8,nt
CC(C)=CC(=O)OCC(=O)Nc1nc(C)c(Cl)cc1Cl,0.6,42,0.2,83*,-4,-3
O=C(CCn1c(=O)oc2ccccc21)N1CCc2ccccc21,1,4,1,-2,-24,9
Oc1ccccc1C(=S)N1CCCCCC1,0.8,16,0.5,52*,-15,1
CC(C)(Oc1ccc(Cl)cc1)C(=O)NC1CCSC1=O (stereo not given),nt,nt,nt,nt,7,nt
O=C1c2ccccc2C(=O)N1SC1CCCCC1,0.2,82*,0.8,25,9,4
